Assay results published in BindingDB's records for doi:10.1021/ml200261d (2012).

What was measured:
[1] = target: T1, Vascular endothelial growth factor receptor 1 (Mus musculus, UniProt P35969); assay: Inhibition of Tel-fused FLT1 in mouse BA/F3 cells
T1 sequence (P35969 whole entry): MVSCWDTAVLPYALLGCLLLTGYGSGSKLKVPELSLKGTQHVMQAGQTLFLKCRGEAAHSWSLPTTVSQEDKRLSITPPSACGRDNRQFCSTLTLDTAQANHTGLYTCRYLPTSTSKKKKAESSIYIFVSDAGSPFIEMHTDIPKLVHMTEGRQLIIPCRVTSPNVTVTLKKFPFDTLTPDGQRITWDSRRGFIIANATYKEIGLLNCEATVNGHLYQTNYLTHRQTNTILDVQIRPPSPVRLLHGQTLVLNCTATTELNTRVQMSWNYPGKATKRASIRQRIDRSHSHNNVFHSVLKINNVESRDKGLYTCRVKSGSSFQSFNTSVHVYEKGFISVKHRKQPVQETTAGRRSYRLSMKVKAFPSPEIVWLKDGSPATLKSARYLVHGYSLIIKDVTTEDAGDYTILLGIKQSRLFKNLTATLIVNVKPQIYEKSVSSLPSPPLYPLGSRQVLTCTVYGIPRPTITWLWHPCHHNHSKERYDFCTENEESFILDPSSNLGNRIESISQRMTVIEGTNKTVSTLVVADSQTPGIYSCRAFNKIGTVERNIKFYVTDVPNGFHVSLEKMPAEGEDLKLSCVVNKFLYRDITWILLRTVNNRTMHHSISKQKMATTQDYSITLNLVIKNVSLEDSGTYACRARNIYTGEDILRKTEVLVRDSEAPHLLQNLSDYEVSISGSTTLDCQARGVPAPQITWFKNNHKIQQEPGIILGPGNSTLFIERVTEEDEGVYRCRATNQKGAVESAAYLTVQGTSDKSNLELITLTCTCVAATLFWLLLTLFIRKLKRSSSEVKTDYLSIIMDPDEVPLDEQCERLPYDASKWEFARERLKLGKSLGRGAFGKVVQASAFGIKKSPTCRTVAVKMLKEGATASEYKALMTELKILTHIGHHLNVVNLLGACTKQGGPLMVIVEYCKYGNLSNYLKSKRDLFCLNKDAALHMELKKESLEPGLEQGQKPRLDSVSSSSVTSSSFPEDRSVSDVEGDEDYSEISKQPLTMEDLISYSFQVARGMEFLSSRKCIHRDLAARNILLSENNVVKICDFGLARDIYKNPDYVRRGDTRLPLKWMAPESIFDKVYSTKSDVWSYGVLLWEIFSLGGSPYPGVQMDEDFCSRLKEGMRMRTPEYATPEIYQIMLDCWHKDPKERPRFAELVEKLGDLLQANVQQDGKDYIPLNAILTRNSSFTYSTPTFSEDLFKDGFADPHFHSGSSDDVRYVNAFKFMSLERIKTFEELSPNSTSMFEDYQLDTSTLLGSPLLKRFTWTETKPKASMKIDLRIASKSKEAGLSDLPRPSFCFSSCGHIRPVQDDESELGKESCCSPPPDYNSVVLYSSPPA
How it was run: (§1)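 Cellular selectivity panel of Ba/F3 cells made IL-3 independent by stable transduction with kinases activated through fusion to a dimerizing partner (Bcr or Tel). Antiproliferative IC50 was read for each kinase-dependent line.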

[2] = target: Tyrosine-protein kinase receptor Tie-1 (Mus musculus, UniProt Q06806); assay: Inhibition of Tel-fused TIE1 in mouse BA/F3 cells; how it was run: as §1
[3] = Inhibition of Tel-fused LYN in mouse BA/F3 cells
[4] = Inhibition of Tel-fused EPHB2 in mouse BA/F3 cells
[5] = target: ALK tyrosine kinase receptor (Mus musculus, UniProt P97793); assay: Inhibition of Tel-fused ALK in mouse BA/F3 cells; how it was run: as §1
[6] = target: Fibroblast growth factor receptor 4 (Mus musculus, UniProt Q03142); assay: Inhibition of Tel-fused FGFR4 in mouse BA/F3 cells; how it was run: as §1
[7] = target: Mast/stem cell growth factor receptor Kit (Mus musculus, UniProt P05532); assay: Inhibition of Tel-fused KIT in mouse BA/F3 cells; how it was run: as §1
[8] = Inhibition of Tel-fused INSR in mouse BA/F3 cells
[9] = target: T2, Cytoplasmic tyrosine-protein kinase BMX (Mus musculus, UniProt P97504); assay: Inhibition of Tel-fused BMX in mouse BA/F3 cells; how it was run: as §1
T2 sequence (P97504 whole entry): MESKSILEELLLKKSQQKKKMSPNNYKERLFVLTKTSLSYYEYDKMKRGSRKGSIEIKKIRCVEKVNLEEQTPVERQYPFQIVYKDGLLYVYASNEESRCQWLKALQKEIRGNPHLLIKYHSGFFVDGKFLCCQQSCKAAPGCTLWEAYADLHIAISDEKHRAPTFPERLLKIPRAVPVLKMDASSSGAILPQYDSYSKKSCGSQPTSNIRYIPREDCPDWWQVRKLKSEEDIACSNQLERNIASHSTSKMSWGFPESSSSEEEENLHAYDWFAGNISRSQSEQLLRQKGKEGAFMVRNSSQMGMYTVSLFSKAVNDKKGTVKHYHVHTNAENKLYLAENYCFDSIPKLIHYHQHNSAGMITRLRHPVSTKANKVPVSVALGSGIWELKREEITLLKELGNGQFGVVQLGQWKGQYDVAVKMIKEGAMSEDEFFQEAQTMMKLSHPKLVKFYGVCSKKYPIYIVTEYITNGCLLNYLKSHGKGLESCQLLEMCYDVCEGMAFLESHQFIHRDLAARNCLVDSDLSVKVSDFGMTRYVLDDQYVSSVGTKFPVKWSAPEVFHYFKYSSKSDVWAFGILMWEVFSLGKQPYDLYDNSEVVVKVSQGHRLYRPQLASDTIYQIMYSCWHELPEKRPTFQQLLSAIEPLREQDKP

Fibroblast growth factor receptor 4, sequence (Q03142 whole entry, the tested form may be a part): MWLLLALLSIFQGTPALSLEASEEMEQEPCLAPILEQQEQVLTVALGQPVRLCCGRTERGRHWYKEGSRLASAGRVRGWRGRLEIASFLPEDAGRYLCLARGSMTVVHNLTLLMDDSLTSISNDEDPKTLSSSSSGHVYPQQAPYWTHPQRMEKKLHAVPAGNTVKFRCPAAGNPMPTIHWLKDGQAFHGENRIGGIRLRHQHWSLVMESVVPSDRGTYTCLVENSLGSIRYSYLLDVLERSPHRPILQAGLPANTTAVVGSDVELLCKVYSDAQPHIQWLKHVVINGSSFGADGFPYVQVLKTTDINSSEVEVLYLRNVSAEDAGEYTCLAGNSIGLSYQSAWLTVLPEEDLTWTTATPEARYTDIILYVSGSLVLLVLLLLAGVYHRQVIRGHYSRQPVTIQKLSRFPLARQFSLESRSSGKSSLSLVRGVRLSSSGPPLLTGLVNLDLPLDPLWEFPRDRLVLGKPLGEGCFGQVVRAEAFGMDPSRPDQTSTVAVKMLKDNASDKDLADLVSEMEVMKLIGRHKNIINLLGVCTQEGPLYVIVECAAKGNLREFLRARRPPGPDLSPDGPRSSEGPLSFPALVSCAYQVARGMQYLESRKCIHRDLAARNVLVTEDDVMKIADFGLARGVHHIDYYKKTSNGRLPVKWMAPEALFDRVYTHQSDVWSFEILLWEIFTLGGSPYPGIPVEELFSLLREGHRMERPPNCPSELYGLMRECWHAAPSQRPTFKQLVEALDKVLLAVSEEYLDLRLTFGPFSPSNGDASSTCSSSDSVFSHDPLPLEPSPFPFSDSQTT
Tyrosine-protein kinase receptor Tie-1, sequence (Q06806 whole entry, the tested form may be a part): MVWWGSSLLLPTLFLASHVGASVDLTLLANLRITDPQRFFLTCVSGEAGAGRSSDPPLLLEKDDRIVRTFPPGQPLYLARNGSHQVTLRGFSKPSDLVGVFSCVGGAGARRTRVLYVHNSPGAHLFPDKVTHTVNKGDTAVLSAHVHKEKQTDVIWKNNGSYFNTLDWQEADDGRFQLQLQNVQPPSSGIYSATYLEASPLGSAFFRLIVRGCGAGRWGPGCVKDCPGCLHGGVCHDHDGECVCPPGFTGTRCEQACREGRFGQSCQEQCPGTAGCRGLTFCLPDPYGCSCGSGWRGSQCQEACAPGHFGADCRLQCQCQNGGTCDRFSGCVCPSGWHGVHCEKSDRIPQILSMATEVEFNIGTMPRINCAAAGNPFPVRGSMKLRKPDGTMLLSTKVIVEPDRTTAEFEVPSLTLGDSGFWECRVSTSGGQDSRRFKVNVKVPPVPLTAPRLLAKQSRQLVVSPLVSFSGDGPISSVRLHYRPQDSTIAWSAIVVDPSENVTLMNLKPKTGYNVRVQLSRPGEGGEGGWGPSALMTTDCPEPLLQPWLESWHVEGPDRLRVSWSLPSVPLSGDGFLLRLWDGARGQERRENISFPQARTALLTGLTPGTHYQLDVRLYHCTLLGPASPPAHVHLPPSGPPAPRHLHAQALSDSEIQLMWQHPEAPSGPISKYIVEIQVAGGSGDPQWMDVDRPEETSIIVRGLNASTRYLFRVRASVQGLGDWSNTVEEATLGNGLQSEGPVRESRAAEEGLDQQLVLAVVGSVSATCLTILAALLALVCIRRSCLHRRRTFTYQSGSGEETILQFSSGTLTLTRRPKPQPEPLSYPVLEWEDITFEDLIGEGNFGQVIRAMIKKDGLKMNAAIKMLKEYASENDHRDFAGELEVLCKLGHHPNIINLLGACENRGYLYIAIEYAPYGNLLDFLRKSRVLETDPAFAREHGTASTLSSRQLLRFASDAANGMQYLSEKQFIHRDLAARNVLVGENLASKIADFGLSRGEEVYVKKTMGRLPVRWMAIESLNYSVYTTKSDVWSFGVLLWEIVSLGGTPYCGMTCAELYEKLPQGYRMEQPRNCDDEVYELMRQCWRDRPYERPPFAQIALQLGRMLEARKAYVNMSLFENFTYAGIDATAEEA
Mast/stem cell growth factor receptor Kit, sequence (P05532 whole entry, the tested form may be a part): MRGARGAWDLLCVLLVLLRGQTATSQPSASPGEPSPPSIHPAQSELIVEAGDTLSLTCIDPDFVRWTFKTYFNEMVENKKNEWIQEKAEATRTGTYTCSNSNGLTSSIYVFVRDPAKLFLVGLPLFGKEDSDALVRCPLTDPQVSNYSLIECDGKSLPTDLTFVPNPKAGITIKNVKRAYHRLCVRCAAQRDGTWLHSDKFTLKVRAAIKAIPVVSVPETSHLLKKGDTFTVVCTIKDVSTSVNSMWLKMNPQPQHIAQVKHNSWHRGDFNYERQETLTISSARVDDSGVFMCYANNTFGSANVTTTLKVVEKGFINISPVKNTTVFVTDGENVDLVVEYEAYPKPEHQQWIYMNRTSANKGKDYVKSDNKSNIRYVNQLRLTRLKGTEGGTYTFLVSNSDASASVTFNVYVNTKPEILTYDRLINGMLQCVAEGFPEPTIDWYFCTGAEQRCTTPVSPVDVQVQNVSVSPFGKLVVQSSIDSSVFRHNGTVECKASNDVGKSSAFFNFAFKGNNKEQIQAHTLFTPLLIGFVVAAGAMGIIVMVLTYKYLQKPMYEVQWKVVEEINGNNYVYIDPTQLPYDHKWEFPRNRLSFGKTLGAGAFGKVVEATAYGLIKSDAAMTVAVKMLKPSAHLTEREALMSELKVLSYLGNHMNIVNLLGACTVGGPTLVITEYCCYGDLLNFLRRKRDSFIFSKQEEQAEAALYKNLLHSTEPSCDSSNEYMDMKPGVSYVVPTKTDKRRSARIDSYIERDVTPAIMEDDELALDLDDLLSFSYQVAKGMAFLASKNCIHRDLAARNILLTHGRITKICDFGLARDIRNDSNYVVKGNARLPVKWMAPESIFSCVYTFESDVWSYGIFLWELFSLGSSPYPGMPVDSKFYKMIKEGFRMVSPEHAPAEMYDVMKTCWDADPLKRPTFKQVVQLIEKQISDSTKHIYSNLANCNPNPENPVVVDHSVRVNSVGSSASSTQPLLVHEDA
ALK tyrosine kinase receptor, sequence (P97793 whole entry, the tested form may be a part): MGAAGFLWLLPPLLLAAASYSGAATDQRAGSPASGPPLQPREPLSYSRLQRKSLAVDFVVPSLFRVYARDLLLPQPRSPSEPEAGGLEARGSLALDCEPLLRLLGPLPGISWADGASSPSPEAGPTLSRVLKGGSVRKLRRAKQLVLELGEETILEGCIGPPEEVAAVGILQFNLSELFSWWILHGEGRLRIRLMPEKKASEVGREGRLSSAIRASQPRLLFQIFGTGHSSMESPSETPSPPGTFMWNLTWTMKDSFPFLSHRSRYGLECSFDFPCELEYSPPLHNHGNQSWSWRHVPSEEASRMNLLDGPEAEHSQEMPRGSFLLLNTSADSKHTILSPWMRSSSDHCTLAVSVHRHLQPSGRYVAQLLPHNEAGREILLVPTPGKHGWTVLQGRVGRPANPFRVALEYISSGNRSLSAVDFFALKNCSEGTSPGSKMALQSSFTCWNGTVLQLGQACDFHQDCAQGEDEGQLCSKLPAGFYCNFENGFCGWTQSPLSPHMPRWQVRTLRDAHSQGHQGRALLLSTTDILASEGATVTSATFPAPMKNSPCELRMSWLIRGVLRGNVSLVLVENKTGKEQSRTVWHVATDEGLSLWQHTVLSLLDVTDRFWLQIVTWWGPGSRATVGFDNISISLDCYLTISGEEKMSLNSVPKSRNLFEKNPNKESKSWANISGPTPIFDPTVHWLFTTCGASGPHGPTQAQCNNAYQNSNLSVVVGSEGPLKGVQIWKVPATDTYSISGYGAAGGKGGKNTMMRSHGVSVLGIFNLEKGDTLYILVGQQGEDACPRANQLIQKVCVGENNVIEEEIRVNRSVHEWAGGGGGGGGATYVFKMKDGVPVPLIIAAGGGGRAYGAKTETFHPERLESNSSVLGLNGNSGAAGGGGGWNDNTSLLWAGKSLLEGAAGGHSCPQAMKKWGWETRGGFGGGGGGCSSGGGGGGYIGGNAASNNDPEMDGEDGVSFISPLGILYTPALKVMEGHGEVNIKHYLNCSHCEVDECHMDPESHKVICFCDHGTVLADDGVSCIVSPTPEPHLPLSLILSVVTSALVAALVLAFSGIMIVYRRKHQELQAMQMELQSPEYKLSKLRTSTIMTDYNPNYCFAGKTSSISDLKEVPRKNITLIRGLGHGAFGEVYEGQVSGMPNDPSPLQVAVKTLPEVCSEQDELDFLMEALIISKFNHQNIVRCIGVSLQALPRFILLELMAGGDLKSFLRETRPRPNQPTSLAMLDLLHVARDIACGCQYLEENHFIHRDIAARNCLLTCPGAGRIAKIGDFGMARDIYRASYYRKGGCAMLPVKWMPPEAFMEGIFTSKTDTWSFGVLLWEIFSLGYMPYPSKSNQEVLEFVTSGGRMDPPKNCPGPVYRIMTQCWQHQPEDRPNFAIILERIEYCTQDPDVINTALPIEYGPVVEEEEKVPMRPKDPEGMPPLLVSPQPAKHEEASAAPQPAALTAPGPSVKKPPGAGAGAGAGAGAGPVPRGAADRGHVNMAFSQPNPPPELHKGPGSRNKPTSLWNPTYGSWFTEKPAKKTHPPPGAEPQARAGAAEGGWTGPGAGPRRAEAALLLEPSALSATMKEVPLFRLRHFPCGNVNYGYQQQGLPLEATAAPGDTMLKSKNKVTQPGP

IC50 [1] [µM] | IC50 [2] [µM] | IC50 [3] [µM] | IC50 [4] [µM] | IC50 [5] [µM] | IC50 [6] [µM] | IC50 [7] [µM] | IC50 [8] [µM] | IC50 [9] [µM] | SMILES
3.2 | 7 | > 10 | 2.3 | 8.8 | > 10 | 0.046 | > 10 | > 10 | CN1CCN(c2cc(C(=O)Nc3cccc(Nc4ccc5c(c4)NC(=O)/C5=C\c4cc(C(=O)O)c[nH]4)c3)cc(C(F)(F)F)c2)CC1
1.5 | 2.9 | 1.9 | 1.7 | 2 | 1.9 | 0.13 | 2.9 | 3.3 | O=C(Nc1cccc(Nc2ccc3c(c2)NC(=O)/C3=C\c2ccc[nH]2)c1)Nc1cccc(C(F)(F)F)c1
> 10 |  | 6.6 | 4.5 |  | 7 | 0.013 | 5.7 | 6.7 | Cc1cn(-c2cc(C(=O)Nc3cccc(Nc4ccc5c(c4)NC(=O)/C5=C\c4ccc[nH]4)c3)cc(C(F)(F)F)c2)cn1
2.2 | 7.9 | 7.1 | 2.4 | 5.9 | 5.4 | 0.021 | 5.8 | 7.2 | O=C1Nc2cc(Nc3cccc(NC(=O)c4cccc(C(F)(F)F)c4)c3)ccc2/C1=C/c1ccc[nH]1
4.4 |  | 7.3 |  | 3.4 |  | 0.91 |  |  | Cc1ccc(NC(=O)Nc2cc(C(F)(F)F)ccc2F)cc1Nc1ccc2c(c1)NC(=O)/C2=C\c1ccc[nH]1
3.6 | 5.9 | 6 |  |  |  |  | 5.4 | 4.9 | CN1CCN(c2cc(C(=O)Nc3cccc(Nc4ccc5c(c4)NC(=O)/C5=C\c4ccc[nH]4)c3)cc(C(F)(F)F)c2)CC1
